SMILES strings stand for the structures. The source made the active and inactive calls. The calls are words filed in the database; no cut-off is given here.

Usually inhibition stands for the percentage by which the read-out fell short of the control.

Test [1] can be described thus: Antioxidant activity assessed as inhibition of superoxide anion generation at 200 ug/mL after 30 mins by NBT reduction assay relative to control. The class given is functional. A digest of the protocol: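 Superoxide was generated by xanthine, xanthine oxidase (0.04 U) and nitroblue tetrazolium in 100 mM phosphate buffer pH 8.2, with or without agent at 200 µg/ml, for 30 min at 37 °C. Stopped with glacial acetic acid; formazan read at 560 nm, and % inhibition derived using ε 7.2 × 10³ M⁻¹cm⁻¹.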

For test [2], the system named is Rattus norvegicus. Kind of test: Antihyperlipidemic activity in Charles-Foster rat assessed as reversal of triton-induced increase in plasma phospholipid level at 100 mg/kg, po after 18 hrs relative to control. The class given is functional. In outline:
(§1)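 Male adult Charles Foster rats (200-225 g), 6 per group; triton WR-1339 400 mg/kg i.p. plus oral test agent in 0.2% gum acacia suspension, given together, diet withdrawn. After 18 h, retro-orbital EDTA blood was centrifuged 2500 g, 4 °C, 10 min; plasma was diluted 1:3 in saline and TC, PL and TG were assayed enzymatically (mg/dl). Mean ± SD; Student's t-test.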

For test [3], the system named is Rattus norvegicus. Kind of test: Antihyperlipidemic activity in Charles-Foster rat assessed as reversal of triton-induced increase in plasma total cholesterol level at 100 mg/kg, po after 18 hrs relative to triton-treated control. It is filed as functional. In outline: as §1
In test [4] the test system is Rattus norvegicus. Kind of test: Antihyperlipidemic activity in Charles-Foster rat assessed as reversal of triton-induced increase in plasma total cholesterol level at 100 mg/kg, po after 18 hrs relative to control. The class given is functional. In outline:
as §1

The test system of test [5] is Rattus norvegicus. Put plainly: Antihyperlipidemic activity in triton-induced Charles-Foster rat assessed as increase in plasma lecithin cholesterol acyltransferase activity at 100 mg/kg, po after 18 hrs by colorimetric assay. The class given is functional, organism-based. Details: dose 100 mg/kg.
Test [6] relates to Rattus norvegicus. Put plainly: Antihyperlipidemic activity in Charles-Foster rat assessed as reversal of triton-induced decrease in HDL level at 100 mg/kg, po after 18 hrs. It is filed as functional, organism-based. Details: dose 100 mg/kg. A digest of the protocol:
(§2)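 Triton WR-1339 (400 mg/kg i.p.) hyperlipidemic male Charles Foster rats dosed 100 mg/kg p.o. for 18 h, 6/group. Serum was fractionated into VLDL, LDL and HDL by polyanionic precipitation and lipoprotein cholesterol measured. Mean ± SD; Student's t-test against triton group.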

Test [7] relates to Rattus norvegicus. Kind of test: Antihyperlipidemic activity in Charles-Foster rat assessed as reversal of triton-induced increase in LDL level at 100 mg/kg, po after 18 hrs. The class given is functional, organism-based. Details: dose 100 mg/kg. A digest of the protocol: as §2
Test [8] relates to Rattus norvegicus. Kind of test: Antihyperlipidemic activity in Charles-Foster rat assessed as reversal of triton-induced increase in VLDL level at 100 mg/kg, po after 18 hrs. The class given is functional, organism-based. Details: dose 100 mg/kg. In outline: as §2
Test [9] concerns Rattus norvegicus. Kind of test: Antihyperlipidemic activity in Charles-Foster rat assessed as reversal of triton-induced increase in plasma triglyceride level at 150 mg/kg, po after 18 hrs relative to triton-treated control. The class given is functional. In outline: (§3)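 Dose-response in triton WR-1339 (400 mg/kg i.p.) hyperlipidemic male Charles Foster rats given oral agent at 50, 100 or 150 mg/kg in gum acacia suspension for 18 h, 6 rats/group. Plasma TC, PL and TG were measured enzymatically. Pooled data as mean ± SD; triton versus triton-plus-agent groups compared by t-test.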

In test [10] the test system is Rattus norvegicus. Kind of test: Antihyperlipidemic activity in Charles-Foster rat assessed as reversal of triton-induced increase in plasma triglyceride level at 50 mg/kg, po after 18 hrs relative to triton-treated control. The class given is functional. In outline:
as §3

Test [11] has as its system Rattus norvegicus. Kind of test: Antihyperlipidemic activity in Charles-Foster rat assessed as reversal of triton-induced increase in plasma phospholipid level at 150 mg/kg, po after 18 hrs relative to triton-treated control. The class given is functional. In outline: as §3
In test [12] the test system is Rattus norvegicus. Put plainly: Antihyperlipidemic activity in Charles-Foster rat assessed as reversal of triton-induced increase in plasma phospholipid level at 50 mg/kg, po after 18 hrs relative to triton-treated control. The class given is functional. A digest of the protocol:
as §3

Test [13] deals with Rattus norvegicus. Put plainly: Antihyperlipidemic activity in Charles-Foster rat assessed as reversal of triton-induced increase in plasma total cholesterol level at 150 mg/kg, po after 18 hrs relative to triton-treated control. The class given is functional. In outline: as §3
Test [14] deals with Rattus norvegicus. Kind of test: Antihyperlipidemic activity in Charles-Foster rat assessed as reversal of triton-induced increase in plasma total cholesterol level at 50 mg/kg, po after 18 hrs relative to triton-treated control. It is filed as functional. In outline: as §3
In test [15] the test system is Rattus norvegicus. Kind of test: Antihyperlipidemic activity in Charles-Foster rat assessed as post heparin lipolytic activity at 100 mg/kg, po after 18 hrs by spectrophotometric analysis relative to triton-treated control. It is filed as functional. A digest of the protocol:
(§4)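 Male adult Charles Foster rats (200-225 g), 6 per group. Triton WR-1339 400 mg/kg i.p.; test agent 100 mg/kg p.o. as gum acacia (0.2% w/v) suspension in water, given simultaneously, diet withdrawn; vehicle to control and triton groups. At 18 h under thiopentone (50 mg/kg), retro-orbital blood collected into EDTA and plasma separated. Post-heparin lipolytic activity read spectrophotometrically as nmol free fatty acid/h/ml plasma; mean ± SD; Student's t-test.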

The subject of test [16] is Rattus norvegicus. Kind of test: Antihyperlipidemic activity in Charles-Foster rat assessed as post heparin lipolytic activity at 100 mg/kg, po after 18 hrs by spectrophotometric analysis relative to control. The class given is functional. In outline:
as §4

The test system of test [17] is Rattus norvegicus. Put plainly: Antihyperlipidemic activity in Charles-Foster rat assessed as reversal of triton-induced increase in plasma triglyceride level at 100 mg/kg, po after 18 hrs relative to triton-treated control. The class given is functional. In outline:
as §1

The test system of test [18] is Rattus norvegicus. Put plainly: Antihyperlipidemic activity in Charles-Foster rat assessed as reversal of triton-induced increase in plasma triglyceride level at 100 mg/kg, po after 18 hrs relative to control. The class given is functional. A digest of the protocol: as §1
Test [19] deals with Rattus norvegicus. Kind of test: Antihyperlipidemic activity in Charles-Foster rat assessed as reversal of triton-induced increase in plasma phospholipid level at 100 mg/kg, po after 18 hrs relative to triton-treated control. It is filed as functional. In outline:
as §1

Test [20] can be described thus: Antioxidant activity assessed as inhibition of microsomal lipid peroxidation at 200 ug/mL by spectrophotometric analysis relative to control. The class given is functional.
The nature of test [21]: Antioxidant activity assessed as inhibition of hydroxyl radical generation at 200 ug/mL after 90 mins by spectrophotometric analysis relative to control. It is filed as functional. A digest of the protocol:
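Hydroxyl radicals were generated non-enzymically from deoxyribose (2.8 mM), FeSO4 (2 mM), sodium ascorbate (2.0 mM) and H2O2 (2.8 mM) in KH2PO4 buffer pH 7.4, 2.5 mL final, with or without agent at 200 µg/ml, for 90 min at 37 °C. MDA was read spectrophotometrically by the thiobarbituric acid method against reference samples and reagent blanks.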

The test system of test [22] is Rattus norvegicus. Put plainly: Antihyperlipidemic activity in po dosed Charles-Foster rat assessed as reversal of triton-induced increase in plasma triglyceride level after 18 hrs. The class given is functional, organism-based. In outline: as §1
Test [23] relates to Rattus norvegicus. Put plainly: Antihyperlipidemic activity in po dosed Charles-Foster rat assessed as reversal of triton-induced increase in plasma phospholipid level after 18 hrs. It is filed as functional, organism-based. A digest of the protocol: as §1
The subject of test [24] is Rattus norvegicus. Put plainly: Antihyperlipidemic activity in po dosed Charles-Foster rat assessed as reversal of triton-induced increase in plasma total cholesterol level after 18 hrs. The class given is functional, organism-based. In outline:
as §1

Turning to `Oc1ncnc2[nH]ncc12`, the inhibition in test [1] turned out to be 51%.

Consider `CCCc1cc(C(c2c[nH]c3ccc(OC)cc23)c2c[nH]c3ccc(OC)cc23)cc2cc(C(=O)c3ccc(OC)cc3)oc12`, for which the Activity in test [2] is 159.29 mg/dL; in [3], -24%; in test [4] it was 139.99 mg/dL; in [9] it was -24%; in test [10], -16%; in [11], -26%. The Activity in test [12] is -18%; in [13], -24%; in [14], -17%; in test [15], 16%; in test [16] it was 15.32 nmol/h/mL; in [17] it was -23%. For the same molecule, the values for the Activity in test [18] and in test [19] were 166.4 mg/dL and -23%, respectively. Moreover, the outcome in [5], in test [6], in test [7] and in [8] was Active.

As to `COc1ccc(C(=O)c2cc3cc(C(c4c[nH]c5ccc(OC)cc45)c4c[nH]c5ccc(OC)cc45)cc(C(C)(C)C)c3o2)cc1`, the Activity in [2] is 159.29 mg/dL; in [3], -24%; in test [4], 139.99 mg/dL; in test [9] it was -24%; in [10], -21%; in test [11], -23%. Besides, the Activity in test [12] was -20%; in test [13], -27%; in test [14] it was -20%; in test [15], 17%; in [16] it was 15.45 nmol/h/mL; in [17], -23%. Besides, the Activity in test [18] was 166.4 mg/dL; in test [19] it was -23%. For the same molecule, the outcome in [5], in test [6], in [7] and in test [8] was Active.

Consider `CCc1cc(C(c2c[nH]c3ccc(OC)cc23)c2c[nH]c3ccc(OC)cc23)cc2cc(C(=O)c3ccc(OC)cc3)oc12`, for which the Activity in test [2] is 146.88 mg/dL; in test [3], -28%; in test [4], 132.63 mg/dL; in test [22] it was “Dose-dependent effect”; in [23], “Dose-dependent effect”; in test [24] it was “Dose-dependent effect”. Further, the Activity is reported as -30% in test [9]; -20% in test [10]; -29% in test [11]; -20% in test [12]; -29% in [13]; -22% in [14]. In addition, the Activity in test [15] was 18%; in [16], 15.58 nmol/h/mL; in [17] it was -28%; in test [18] it was 155.59 mg/dL; in [19], -29%. In addition, the inhibition in [20] was 32%; in [21], 27%; in test [1], 31%. Also, the result in test [5], in test [6], in [7] and in test [8] was Active.

On to `COc1ccc(C(=O)c2cc3cc(C(c4c[nH]c5ccc(OC)cc45)c4c[nH]c5ccc(OC)cc45)cc(C)c3o2)cc1`, for which the Activity in test [2] was 159.29 mg/dL; in test [3], -23%; in test [4] it was 141.84 mg/dL; in test [9], -25%; in test [10], -16%; in [11] it was -24%. The Activity in test [12] was -17%; in test [13], -25%; in test [14], -15%; in test [15], 16%; in test [16] it was 15.32 nmol/h/mL; in test [17], -24%. The Activity is 164.24 mg/dL in test [18] and -23% in [19]. In addition, the inhibition in test [20] amounted to 31%; in test [21], 30%; in test [1], 33%. The outcome in [5], in test [6], in test [7] and in test [8] was Active.
